Calls of active or inactive are those of the source. No cut-off for these calls is given here.
Assays:
Mus musculus [1] = test: Protection against APAP induced liver injury in mouse assessed as decrease in ALT level at 1 mg/kg, ip administered at 2.5 hrs; assay type: functional, organism-based; conditions: Serum
[2] = target: Serine/threonine-protein kinase 17A (Homo sapiens) (UniProt Q9UEE5); test: Inhibition of DRAK1 (unknown origin) assessed as remaining activity at 1 uM by Kinome scan method relative to control
[3] = target: Serine/threonine-protein kinase RIO1 (Homo sapiens) (UniProt Q9BRS2); test: Inhibition of RIOK1 (unknown origin) assessed as remaining activity at 1 uM by Kinome scan method relative to control
[4] = target: Calcium/calmodulin-dependent protein kinase type II subunit beta (Homo sapiens) (UniProt Q13554); test: Inhibition of CAMK2B (unknown origin) assessed as remaining activity at 1 uM by Kinome scan method relative to control
Method in brief: (§1)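 Active-site-dependent competition-binding profiling (KINOMEscan) at 1 μM against a 468-kinase panel; compound supplied from a 10 mM DMSO stock. Read-out is ctrl% = (test signal − positive control signal)/(negative control signal − positive control signal) × 100. DMSO is the negative control (100%) and a control compound the positive control (0%). Lower ctrl% means tighter binding.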

[5] = target: Phosphatidylinositol 4-phosphate 5-kinase type-1 alpha (Homo sapiens) (UniProt Q99755); test: Inhibition of PIP5K1A (unknown origin) assessed as remaining activity at 1 uM by Kinome scan method relative to control
[6] = target: Death-associated protein kinase 1 (Homo sapiens) (UniProt P53355); test: Inhibition of DAPK1 (unknown origin) assessed as remaining activity at 1 uM by Kinome scan method relative to control; method in brief: as §1
Sequence of Death-associated protein kinase 1 (Homo sapiens) (P53355 whole entry, looked up): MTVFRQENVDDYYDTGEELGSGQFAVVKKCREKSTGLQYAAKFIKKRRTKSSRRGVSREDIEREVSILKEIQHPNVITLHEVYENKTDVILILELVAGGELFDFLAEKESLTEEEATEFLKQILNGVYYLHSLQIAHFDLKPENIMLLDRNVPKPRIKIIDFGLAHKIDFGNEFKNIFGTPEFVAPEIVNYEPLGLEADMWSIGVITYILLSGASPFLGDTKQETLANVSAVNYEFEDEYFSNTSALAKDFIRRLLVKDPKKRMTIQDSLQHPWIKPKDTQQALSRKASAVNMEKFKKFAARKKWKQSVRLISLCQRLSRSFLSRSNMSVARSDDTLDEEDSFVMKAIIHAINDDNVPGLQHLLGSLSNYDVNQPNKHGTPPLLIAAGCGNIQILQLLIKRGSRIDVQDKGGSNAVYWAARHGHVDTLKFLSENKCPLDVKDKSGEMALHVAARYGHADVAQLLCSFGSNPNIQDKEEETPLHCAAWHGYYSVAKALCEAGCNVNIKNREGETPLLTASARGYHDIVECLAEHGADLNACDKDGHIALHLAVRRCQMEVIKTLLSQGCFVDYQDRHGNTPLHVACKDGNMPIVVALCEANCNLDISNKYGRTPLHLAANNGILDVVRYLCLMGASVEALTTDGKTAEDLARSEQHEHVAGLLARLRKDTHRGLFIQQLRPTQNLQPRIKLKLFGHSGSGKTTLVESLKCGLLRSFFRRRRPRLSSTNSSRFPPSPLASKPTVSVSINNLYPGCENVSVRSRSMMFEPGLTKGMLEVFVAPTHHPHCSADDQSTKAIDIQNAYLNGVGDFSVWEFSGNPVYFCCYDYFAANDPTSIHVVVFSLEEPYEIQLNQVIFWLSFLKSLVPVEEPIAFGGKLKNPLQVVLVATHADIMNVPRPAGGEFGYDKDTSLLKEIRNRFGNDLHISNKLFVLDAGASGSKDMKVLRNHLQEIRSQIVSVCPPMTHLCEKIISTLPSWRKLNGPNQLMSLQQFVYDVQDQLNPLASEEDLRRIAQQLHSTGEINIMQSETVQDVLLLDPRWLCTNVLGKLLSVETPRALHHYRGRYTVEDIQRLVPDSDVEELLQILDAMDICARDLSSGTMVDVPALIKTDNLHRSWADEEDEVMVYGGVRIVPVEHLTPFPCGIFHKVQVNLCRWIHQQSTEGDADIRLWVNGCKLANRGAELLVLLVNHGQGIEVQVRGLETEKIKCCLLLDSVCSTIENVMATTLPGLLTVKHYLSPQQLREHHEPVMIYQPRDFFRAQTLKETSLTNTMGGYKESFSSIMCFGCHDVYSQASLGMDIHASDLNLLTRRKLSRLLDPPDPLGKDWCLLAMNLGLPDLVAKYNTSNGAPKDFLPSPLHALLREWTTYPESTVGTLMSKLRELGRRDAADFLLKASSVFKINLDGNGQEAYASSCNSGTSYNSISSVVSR

[7] = target: G protein-coupled receptor kinase 3 (Homo sapiens) (UniProt P35626); test: Inhibition of GRK3 (unknown origin) assessed as remaining activity at 1 uM by Kinome scan method relative to control
Sequence of G protein-coupled receptor kinase 3 (Homo sapiens) (P35626 whole entry): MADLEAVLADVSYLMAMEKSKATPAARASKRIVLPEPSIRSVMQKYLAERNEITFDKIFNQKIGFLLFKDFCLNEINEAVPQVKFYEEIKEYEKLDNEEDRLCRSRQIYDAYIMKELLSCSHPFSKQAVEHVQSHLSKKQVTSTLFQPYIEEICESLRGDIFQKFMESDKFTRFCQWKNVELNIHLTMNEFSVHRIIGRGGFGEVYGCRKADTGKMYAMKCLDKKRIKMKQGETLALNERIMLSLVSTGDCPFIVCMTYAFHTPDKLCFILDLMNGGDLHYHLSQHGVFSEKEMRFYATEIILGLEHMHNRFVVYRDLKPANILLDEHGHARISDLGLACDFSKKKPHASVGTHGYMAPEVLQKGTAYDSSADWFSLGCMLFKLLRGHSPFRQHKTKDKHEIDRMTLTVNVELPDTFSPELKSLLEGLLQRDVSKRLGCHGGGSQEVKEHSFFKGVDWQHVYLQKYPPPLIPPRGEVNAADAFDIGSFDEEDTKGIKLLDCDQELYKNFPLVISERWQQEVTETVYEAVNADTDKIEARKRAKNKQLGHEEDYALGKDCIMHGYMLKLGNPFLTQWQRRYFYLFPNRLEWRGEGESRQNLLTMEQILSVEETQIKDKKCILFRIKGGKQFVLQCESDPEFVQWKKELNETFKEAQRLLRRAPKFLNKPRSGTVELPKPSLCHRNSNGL

[8] = target: Calcium/calmodulin-dependent protein kinase type II subunit gamma (Homo sapiens) (UniProt Q13555); test: Inhibition of CAMK2G (unknown origin) assessed as remaining activity at 1 uM by Kinome scan method relative to control; method in brief: as §1
[9] = target: Serine/threonine-protein kinase Sgk3 (Homo sapiens) (UniProt Q96BR1); test: Inhibition of SGK3 (unknown origin) assessed as remaining activity at 1 uM by Kinome scan method relative to control
[10] = target: SRSF protein kinase 2 (Homo sapiens) (UniProt P78362); test: Inhibition of SRPK2 (unknown origin) assessed as remaining activity at 1 uM by Kinome scan method relative to control
[11] = tested on: Mast/stem cell growth factor receptor Kit (Homo sapiens), P10721 [V559D,T670I]; test: Inhibition of KIT V559D/T670I mutant (unknown origin) assessed as remaining activity at 1 uM by Kinome scan method relative to control
[12] = target: Ephrin type-A receptor 4 (Homo sapiens) (UniProt P54764); test: Inhibition of EPHA4 (unknown origin) assessed as remaining activity at 1 uM by Kinome scan method relative to control
[13] = target: Dual specificity mitogen-activated protein kinase kinase 2 (Homo sapiens) (UniProt P36507); test: Inhibition of MEK2 (unknown origin) assessed as remaining activity at 1 uM by Kinome scan method relative to control
[14] = target: Phosphatidylinositol 5-phosphate 4-kinase type-2 gamma (Homo sapiens) (UniProt Q8TBX8); test: Inhibition of PIP5K2C (unknown origin) assessed as remaining activity at 1 uM by Kinome scan method relative to control
Sequence of Phosphatidylinositol 5-phosphate 4-kinase type-2 gamma (Homo sapiens) (Q8TBX8 whole entry): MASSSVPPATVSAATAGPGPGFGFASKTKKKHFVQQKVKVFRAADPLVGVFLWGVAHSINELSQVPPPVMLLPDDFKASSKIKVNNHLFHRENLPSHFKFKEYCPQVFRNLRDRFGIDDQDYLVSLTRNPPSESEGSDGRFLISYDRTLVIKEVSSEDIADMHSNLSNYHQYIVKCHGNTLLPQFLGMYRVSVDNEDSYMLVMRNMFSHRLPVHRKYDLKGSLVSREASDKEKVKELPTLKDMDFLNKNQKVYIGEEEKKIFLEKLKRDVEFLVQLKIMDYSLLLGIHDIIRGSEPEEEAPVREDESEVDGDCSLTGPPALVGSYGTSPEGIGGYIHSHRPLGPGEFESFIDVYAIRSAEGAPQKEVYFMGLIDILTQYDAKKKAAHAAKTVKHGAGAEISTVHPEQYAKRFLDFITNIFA

[15] = target: Dual specificity protein kinase TTK (Homo sapiens) (UniProt P33981); test: Inhibition of TTK (unknown origin) assessed as remaining activity at 1 uM by Kinome scan method relative to control
Sequence of Dual specificity protein kinase TTK (Homo sapiens) (P33981 whole entry): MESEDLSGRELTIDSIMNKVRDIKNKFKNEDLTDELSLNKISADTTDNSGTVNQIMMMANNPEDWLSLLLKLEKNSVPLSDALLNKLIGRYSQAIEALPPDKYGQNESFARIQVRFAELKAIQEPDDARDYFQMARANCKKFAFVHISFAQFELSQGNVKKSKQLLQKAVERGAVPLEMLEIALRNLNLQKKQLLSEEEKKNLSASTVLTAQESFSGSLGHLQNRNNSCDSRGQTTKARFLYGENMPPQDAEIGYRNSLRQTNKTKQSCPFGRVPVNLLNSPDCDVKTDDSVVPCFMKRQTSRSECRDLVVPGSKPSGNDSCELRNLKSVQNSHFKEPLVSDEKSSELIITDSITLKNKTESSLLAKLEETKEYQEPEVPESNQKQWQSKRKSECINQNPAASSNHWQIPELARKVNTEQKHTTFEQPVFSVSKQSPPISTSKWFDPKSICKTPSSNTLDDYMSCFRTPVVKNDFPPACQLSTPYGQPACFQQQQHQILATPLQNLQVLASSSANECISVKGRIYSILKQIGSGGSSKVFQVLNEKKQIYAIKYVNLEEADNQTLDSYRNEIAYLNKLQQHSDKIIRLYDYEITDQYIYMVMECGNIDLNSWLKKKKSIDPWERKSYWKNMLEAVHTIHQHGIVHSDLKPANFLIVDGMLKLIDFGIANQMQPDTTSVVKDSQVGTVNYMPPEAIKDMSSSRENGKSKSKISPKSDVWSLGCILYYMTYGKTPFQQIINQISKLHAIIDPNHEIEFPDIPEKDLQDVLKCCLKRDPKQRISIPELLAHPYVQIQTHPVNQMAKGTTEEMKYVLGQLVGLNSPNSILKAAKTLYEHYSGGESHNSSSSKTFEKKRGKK

[16] = Cmax in male Sprague-Dawley rat at 10 mg/kg, po measured for 24 hrs by LC-MS/MS analysis; assay type: ADME, organism-based; conditions: in vivo
Method in brief: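 Sprague-Dawley rats, single intravenous or oral dose. Parameters (half-life, AUC, bioavailability) reported in a supplementary table.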

[17] = target: Serine/threonine-protein kinase MARK2 (Homo sapiens) (UniProt Q7KZI7); test: Inhibition of MARK2 (unknown origin) assessed as remaining activity at 1 uM by Kinome scan method relative to control
[18] = target: Cyclin-dependent kinase 4 (Homo sapiens) (UniProt P11802); test: Inhibition of CDK4 (unknown origin) assessed as remaining activity at 1 uM by Kinome scan method relative to control; method in brief: as §1
[19] = target: Dual specificity tyrosine-phosphorylation-regulated kinase 1A (Homo sapiens) (UniProt Q13627); test: Inhibition of DYRK1A (unknown origin) assessed as remaining activity at 1 uM by Kinome scan method relative to control
[20] = target: Serine/threonine-protein kinase pim-2 (Homo sapiens) (UniProt Q9P1W9); test: Inhibition of PIM2 (unknown origin) assessed as remaining activity at 1 uM by Kinome scan method relative to control
Sequence of Serine/threonine-protein kinase pim-2 (Homo sapiens) (Q9P1W9 whole entry, looked up): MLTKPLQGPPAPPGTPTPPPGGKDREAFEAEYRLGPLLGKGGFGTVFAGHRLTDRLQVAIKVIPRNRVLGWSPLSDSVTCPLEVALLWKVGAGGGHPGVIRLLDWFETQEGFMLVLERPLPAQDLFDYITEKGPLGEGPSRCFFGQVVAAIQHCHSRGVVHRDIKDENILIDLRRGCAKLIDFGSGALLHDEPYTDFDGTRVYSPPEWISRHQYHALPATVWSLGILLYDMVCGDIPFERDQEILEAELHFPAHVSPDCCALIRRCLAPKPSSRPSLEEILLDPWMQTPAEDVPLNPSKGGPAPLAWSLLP

[21] = target: Dual specificity mitogen-activated protein kinase kinase 4 (Homo sapiens) (UniProt P45985); test: Inhibition of MEK4 (unknown origin) assessed as remaining activity at 1 uM by Kinome scan method relative to control
Sequence of Dual specificity mitogen-activated protein kinase kinase 4 (Homo sapiens) (P45985 whole entry): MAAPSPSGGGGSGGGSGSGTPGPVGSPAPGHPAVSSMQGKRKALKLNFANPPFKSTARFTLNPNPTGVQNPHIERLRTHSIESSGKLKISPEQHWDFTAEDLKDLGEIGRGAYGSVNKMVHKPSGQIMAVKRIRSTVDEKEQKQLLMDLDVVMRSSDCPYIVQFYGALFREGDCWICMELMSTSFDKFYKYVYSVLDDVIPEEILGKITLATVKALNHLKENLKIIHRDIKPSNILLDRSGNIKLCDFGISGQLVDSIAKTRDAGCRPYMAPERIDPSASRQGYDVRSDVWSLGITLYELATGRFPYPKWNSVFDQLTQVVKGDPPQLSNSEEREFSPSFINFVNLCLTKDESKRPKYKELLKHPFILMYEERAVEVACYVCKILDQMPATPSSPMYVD

[22] = target: Mast/stem cell growth factor receptor Kit (Homo sapiens) (UniProt P10721); test: Inhibition of KIT (unknown origin) assessed as remaining activity at 1 uM by Kinome scan method relative to control
[23] = tested on: Mast/stem cell growth factor receptor Kit (Homo sapiens), P10721 [L576P]; test: Inhibition of KIT L576P mutant (unknown origin) assessed as remaining activity at 1 uM by Kinome scan method relative to control
[24] = target: Serine/threonine-protein kinase D3 (Homo sapiens) (UniProt O94806); test: Inhibition of PRKD3 (unknown origin) assessed as remaining activity at 1 uM by Kinome scan method relative to control
Mus musculus [25] = test: Protection against human hepatocyte transplanted FRG mouse assessed as increase in the ratio of BrdU+/FAH+ cells at 1 mg/kg, ip administrated once a daily for 28 days by H&E staining based immunohistochemical analysis; assay type: functional, organism-based; conditions: Liver, time 28.0 day
[26] = target: Tyrosine-protein kinase ABL1 (Homo sapiens, UniProt P00519, M351T); test: Binding affinity to phosphorylated ABL1 M351T mutant (unknown origin) assessed as dissociation constant
[27] = target: Serine/threonine-protein kinase DCLK1 (Homo sapiens, UniProt O15075); test: Inhibition of DCAMKL1 (unknown origin) in presence of ATP by enzymatic assay
[28] = target: Ribosomal protein S6 kinase alpha-3 (Homo sapiens) (UniProt P51812); test: Inhibition of C-terminal kinase domain RSK2 (unknown origin) assessed as remaining activity at 1 uM by Kinome scan method relative to control
Method in brief: (§2)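 Active-site-dependent competition-binding (KINOMEscan) panel of 468 kinases, test compound at 1 μM (from a 10 mM DMSO stock). Read-out is ctrl% = (test signal − positive control signal)/(negative control signal − positive control signal) × 100. DMSO is the negative control (100%) and a control compound is the positive control (0%). Lower ctrl% means tighter binding.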

[29] = target: Ribosomal protein S6 kinase alpha-5 (Homo sapiens) (UniProt O75582); test: Inhibition of C-terminal kinase domain RPS6KA5 (unknown origin) assessed as remaining activity at 1 uM by Kinome scan method relative to control; method in brief: as §2
Sequence of Ribosomal protein S6 kinase alpha-5 (Homo sapiens) (O75582 whole entry, looked up, the tested form may be a part): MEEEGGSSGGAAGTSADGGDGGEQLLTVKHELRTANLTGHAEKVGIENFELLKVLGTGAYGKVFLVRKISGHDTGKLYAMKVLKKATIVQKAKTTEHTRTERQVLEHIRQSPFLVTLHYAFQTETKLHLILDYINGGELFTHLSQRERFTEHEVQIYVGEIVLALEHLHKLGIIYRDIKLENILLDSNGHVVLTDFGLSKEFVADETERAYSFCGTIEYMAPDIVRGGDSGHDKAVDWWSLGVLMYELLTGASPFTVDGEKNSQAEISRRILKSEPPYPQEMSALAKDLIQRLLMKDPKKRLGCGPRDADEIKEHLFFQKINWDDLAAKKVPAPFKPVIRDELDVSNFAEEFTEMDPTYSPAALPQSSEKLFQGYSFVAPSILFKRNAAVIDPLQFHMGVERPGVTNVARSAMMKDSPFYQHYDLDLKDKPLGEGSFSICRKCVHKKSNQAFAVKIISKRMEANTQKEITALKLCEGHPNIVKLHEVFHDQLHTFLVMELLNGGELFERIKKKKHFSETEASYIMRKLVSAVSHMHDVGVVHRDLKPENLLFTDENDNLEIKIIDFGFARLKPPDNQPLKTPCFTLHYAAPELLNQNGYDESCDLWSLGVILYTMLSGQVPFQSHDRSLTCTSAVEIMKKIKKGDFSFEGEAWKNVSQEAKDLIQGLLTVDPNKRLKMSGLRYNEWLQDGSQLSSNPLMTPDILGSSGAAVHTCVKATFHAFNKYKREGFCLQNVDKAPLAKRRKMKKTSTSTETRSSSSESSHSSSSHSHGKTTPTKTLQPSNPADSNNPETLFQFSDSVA

In the case of `CN1C(=O)c2sccc2N(C)c2nc(Nc3ccc(S(N)(=O)=O)cc3)ncc21`, the Activity (Mus musculus [1]) is reported as “Active”, the Activity [2] is reported as 100% and the Activity [3] is reported as 86%. The Activity [4] was 73%, the Activity [5] was 100% and the Activity [6] was 91%. It also gave an Activity [7] of 87%, an Activity [8] of 100% and an Activity [9] of 87%. It also gave an Activity [10] of 93%, an Activity [11] of 88% and an Activity [12] of 100%. It also gave an Activity [13] of 99%, an Activity [14] of 8% and an Activity [15] of 99%. For the same molecule, the Cmax [16] was 118 ng/mL, the Activity [17] was 93% and the Activity [18] was 86%. The Activity [19] was 81%, the Activity [20] was 100% and the Activity [21] was 100%. For the same molecule, the Activity [22] was 100%, the Activity [23] was 75% and the Activity [24] was 65%. For the same molecule, the Activity (Mus musculus [25]) was “Active”, the Kd [26] was 42 nM and the IC50 [27] was 27.9 nM. For the same molecule, the Activity [28] was 66% and the Activity [29] was 81%.

From ChEMBL document CHEMBL5705905, “Pharmacological targeting of kinases MST1 and MST2 augments tissue repair and regeneration” (Sci Transl Med, 2016)
